Data set [1] relates to Leishmania tropica. In words: Antileishmanial activity against Leishmania tropica MHOM/MA/1988/LEM1314 promastigotes infected in Syrian hamster assessed as reduction in lesion thickness at […] administered once daily through oral gavage for 3 weeks starting at week 7 post infection measured 1 week post last dose relative to control. It is filed as functional. Set-up: scale not given: the % may be the effect or the level left. In outline:
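L. tropica stationary-phase promastigotes (3 × 10^7 in 50 μL PBS) injected into the left hind footpad. Treatment began at week 7 (+75% footpad thickness) and ran daily for 21 days, n = 10/group. Routes were 50 mg ointment on the lesion (cetyl alcohol/lanolin/petrolatum base), gavage in olive oil, or intralesional meglumine antimoniate 2 mg SbV/kg. Lesion thickness was measured weekly against base-only ointment; sacrifice was 1 week after the last dose.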

In data set [2] the test system is Syrian golden hamster. Nature of the data set: Toxicity in Syrian hamster assessed as diarrhea at 500 mg/kg, po or 5 % administered tropically on footpad for 28 days. The data set is classed as organism-based, Mesocricetus auratus. To be noted: in vivo, 672 h.
Data set [3] has as its system Syrian golden hamster. In words: Toxicity in Syrian hamster assessed as footpad edema at 500 mg/kg, po or 5 % administered tropically on footpad for 28 days. To be noted: in vivo, 672 h. It is filed as organism-based, Mesocricetus auratus.
Data set [4] deals with Syrian golden hamster. Nature of the data set: Toxicity in Syrian hamster infected with Leishmania tropica MHOM/MA/1988/LEM1314 promastigotes assessed as mean serum AST levels at 1 % administered tropically on footpad for 3 weeks starting at week 7 post infection measured 1 week post last dose (reference value: 77.1 +/- 0.9 U/L). It is filed as organism-based, Mesocricetus auratus. As to conditions: in vivo, topical_or_ocular, 168 h.

The test system of data set [5] is Syrian golden hamster. Nature of the data set: Toxicity in Syrian hamster infected with Leishmania tropica MHOM/MA/1988/LEM1314 promastigotes assessed as mean serum creatinine levels at 2.5 % administered tropically on footpad for 3 weeks starting at week 7 post infection measured 1 week post last dose (reference value: 0.19 mg/dl). To be noted: in vivo, topical_or_ocular, 168 h. It is filed as organism-based, Mesocricetus auratus.

Data set [6] concerns Syrian golden hamster. In words: Toxicity in Syrian hamster infected with Leishmania tropica MHOM/MA/1988/LEM1314 promastigotes assessed as spleen weight at 1 % administered tropically on footpad for 3 weeks starting at week 7 post infection measured 1 week post last dose (reference value: 178.8 +/- 1.2 mg). The data set is classed as organism-based, Mesocricetus auratus. To be noted: in vivo, topical_or_ocular, 168 h.

For data set [7], the system named is Leishmania tropica. In words: Antileishmanial activity against Leishmania tropica MHOM/MA/1988/LEM1314 promastigotes infected in Syrian hamster assessed as reduction in parasite load in liver at 1 % administered once daily tropically on footpad for 3 weeks starting at week 7 post infection measured 1 week post last dose by qPCR analysis relative to control. It is filed as functional, tissue-based. The method in brief:
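Hamsters were infected in the footpad and treated daily for 21 days from week 7 post-infection, n = 10/group, and sacrificed 1 week after the last dose. Footpad skin, liver and spleen DNA was assayed by L. tropica-specific TaqMan qPCR (chromosome 29 target), in triplicate with 50 ng DNA per 25 μL reaction. Load was interpolated from Ct on a calibration curve of promastigote DNA, relative to base-ointment controls.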

Active and inactive are the calls of the source. No cut-off for these calls is given here.

Consider `CC(C)=CCC[C@](C)(O)[C@@H]1CC=C(C)CC1` [LEVOMENOL], for which the Activity in data set [1] is 62.5%; in data set [2], “Non-Toxic”; in data set [3], “Non-Toxic”; in data set [4], 82.2 U/L; in data set [5], 0.21 mg/dL; in data set [6], 175.3 mg. Moreover, in data set [7], the result was Active.

(Values after ChEMBL document CHEMBL3872233, “Topical Treatment of Leishmania tropica Infection Using (-)-α-Bisabolol Ointment in a Hamster Model: Effectiveness and Safety Assessment” (J Nat Prod, 2016).)
